RAM network inh: blocks the yeast RAM network; 190,000 compounds, 1.8% hits; S. cerevisiae dse1pr::URA3 reporter, 5-FOA growth OD615, 2 d; analog-sensitive cbk1-as2 kinase mutant strain; inhibition, % at 50 µM;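 active = inhibition above a set limit, 3 SD over mean compound inhibition, cut at about 8.4% in these data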;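 also: 0% = DMSO-only wells with no growth and 100% = 10 µM 1-NA-PP1 full growth; inhibition rescues growth on 5-FOA so higher OD means more RAM inhibition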
Insulin prom up: MIN6 insulin promoter up-regulation. 190,000 compounds, 0.3% hits. MIN6 insulin promoter-GFP reporter, high-content imaging; stronger effect = higher value. z-score at 5 µM;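 active = z-score above 3 at 5 µM with at least 500 cells counted in the well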
Yeast life ext: yeast lifespan extension; S. cerevisiae growth with nicotinamide, OD615; deaD strain in restrictive glucose medium; AID 775; inhibition of the nicotinamide effect, % at 10 µM; 130,000 compounds, 0.68% hits;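 active = inhibition above a set limit, placed 3 SD over the median of all compounds, cut at about 26% in these data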;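 also: 0% = nicotinamide-treated wells and 100% = cells grown without nicotinamide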
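Test system: DeaD-strain S. cerevisiae / Buffer or medium: restrictive glucose medium / Also added: nicotinamide 1.5 mM / Doses: one concentration, 10 µM, DMSO 0.25% / Schedule: 48 h at 30 °C / Signal: OD615 measurement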
Yeast growth inh: yeast BB579 growth reduction in restrictive medium; S. cerevisiae BB579 growth, OD615, 48 h; inhibition, % at 10 µM; 140,000 compounds, 0.51% hits;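 active = inhibition above a set limit, 3 SD over the mean compound inhibition, cut at about 44% in these data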
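Detection: OD615 turbidity measurement; Material: Saccharomyces cerevisiae DeaD strain BB579, replicative lifespan model yeast; Timing: 48 h exposure, 30 °C; Doses: single 10 µM dose; Medium: CSMM-D restrictive synthetic medium containing dextrose (glucose); Controls: amphotericin B at 10 µg/mL as positive control.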
INS promoter inh: TRM-6 insulin promoter activity inhibition; 130,000 compounds, 0.9% hits; TRM-6 cells, insulin promoter-eGFP reporter, imaging; reporter expression induced with tamoxifen; inhibition, % at 2 µM;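 active = inhibition above the mean plus 3 SD, with well images judged a real hit on visual review, cut at about 60% in these data, passing the limit was not always enough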
RAM 5-FOA: RAM network inhibitors in efflux-deficient yeast. shares compounds with RAM network inh. S. cerevisiae efflux-deficient reporter strain, 5-FOA growth OD615, 2 days. max inhibition, %. 1,200 tested, under 10 active. AID 1305; call rule not given here;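 also: plate controls were vehicle for no effect and reference inhibitor for full effect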
An asterisk follows results filed as active; x = no result shown. The list is not random: actives were taken first. Their share in the collection is about 3.1%.

SMILES	RAM network inh	Insulin prom up	Yeast life ext	Yeast growth inh	INS promoter inh	RAM 5-FOA
Cc1cc(C)cc(NC(=O)CSc2nc(N)c(NC(=O)c3cccs3)c(=O)[nH]2)c1	7	0.23	4	-38	40	x
Cc1ccc(NC(=O)c2ccccc2F)cc1S(=O)(=O)N1CCCCCC1	13*	-1.2	x	x	0	2
CCOCCCNC(=S)N1CCCN(c2nc3cc(C)c(C)cc3cc2C#N)CC1	17*	-2	x	x	x	2
Cc1cc(C(=O)CSc2ccc(Cl)cc2)cc(C)c1OC(=S)N(C)C	12*	x	-4	-26	9	5
O=C1OC2(CCCCC2)OC(=O)C1=CNc1nccs1	2	0.6	25	-16	12	x
CCCCC(=O)Nc1ccccc1C(=O)OCC(=O)c1ccc2c(c1)OCCO2	13*	1.1	-2	-15	x	2
Cc1cc(C(=O)Nc2ccc3c(c2)OCCO3)c(C)o1	0	x	-25	-36	-34	x
CCN(CC)S(=O)(=O)c1cccc(C(=O)OCC(=O)c2ccc3c(c2)OCCO3)c1	14*	0.31	7	-49	-31	5
Brc1ccc(Cn2c(-c3ccc(Br)o3)nc3ccccc32)o1	13*	-0.31	2	-49	-136	3
O=[N+]([O-])c1ccc(-c2csc(N3CCc4ccccc4C3)n2)cc1	8	0.04	-4	9	-58	x
Cc1ccc(NC(=O)CSc2nnc(-c3cccs3)n2Cc2ccco2)cc1	12*	-0.16	-14	2	-35	1
CCOC(=O)c1c(NC(=O)c2ccccc2)sc2c1CCc1ccccc1-2	5	-5.2	2	-19	43	x
CC(C)OC(=O)/C(C#N)=C/c1cn(Cc2ccccc2)c2ccccc12	16*	0.03	-1	-46	x	6
Cc1cc(NC(=O)CSc2nnc(-c3ccncc3)n2-c2ccc(F)cc2)no1	0	-0.47	x	x	x	x
O=C(OCc1ccccc1)C1=[N+]([O-])OC(C(=O)OCc2ccccc2)C1c1c[nH]c2ccccc12 (configuration not stated)	12*	-0.33	-8	-92	18	4
CCN(CC)S(=O)(=O)c1ccc(NC(=O)COC(=O)c2ccc(Br)o2)cc1	47*	x	10	-50	50	2
O=C(CNC(c1ccccc1)c1ccccc1)Nc1cc([N+](=O)[O-])ccc1Cl	2	0.34	-2	2	-80	x
O=C(Cc1ccc(-c2ccccc2)cc1)OCC(=O)N1CCCC1=O	0	0.09	x	x	x	x
COC(=O)CCSCC(=O)N1N=C(c2ccc(Br)cc2)CC1c1cccc(OC)c1OC (configuration not stated)	13*	-1.2	x	x	-387	2
N#C/C(C(N)=O)=C1/SC=C(c2ccccc2)N1c1ccccc1	x	0.15	x	x	x	x
O=C(Cc1c[nH]c2ccccc12)Nc1ccc(N2CCOCC2)cc1	2	0.01	x	x	x	x
COc1ccc(C2COC(=O)C2=N)c(NC(=O)c2ccc(Cl)cc2)c1 (configuration not stated)	2	x	2	-28	-73	x
CC(=O)Nc1ccc(S(=O)(=O)NCc2ccccn2)cc1	1	0.53	5	9	0	x
Oc1c(Br)cc(Br)cc1C=NCc1ccc(F)cc1	-1	1	x	x	x	x
CCOC(=O)c1c(NC(=O)c2ccccc2Cl)sc2c1CCc1ccccc1-2	7	-0.08	-4	-45	7	x
SMILES	RAM network inh	Insulin prom up	Yeast life ext	Yeast growth inh	INS promoter inh	RAM 5-FOA
CN(C)c1nc(SCCOC(=O)COc2ccc(Cl)cc2Cl)nc(N(C)C)n1	12*	1.6	0	-29	3	3
N#Cc1nc(-c2ccc(OCc3ccccc3)cc2)oc1NCc1cccnc1	7	-1.1	-23	-48	-43	x
CCCCCCNC(=O)CC(c1ccccc1)c1cc(Br)ccc1O (configuration not stated)	11*	x	x	-19	-295	2
CCOc1ccc(CNC(=O)CCCOc2cc(=O)n(C)c3ccccc23)cc1	1	-1	-4	-65	47	x
CCOC(=O)c1cc(C#N)c(Oc2ccccc2)nc1-c1ccccc1	12*	0.04	-2	-6	6	6
O=S(=O)(c1ccccc1)n1nc(-c2ccccc2)nc1NCc1ccco1	16*	-0.11	-2	-31	35	6
COC(=O)CN(c1cc([N+](=O)[O-])ccc1OC)S(C)(=O)=O	1	0.78	x	x	x	x
CC1=NCCN1CCNC(=O)Nc1ccc(C(C)(C)C)cc1	x	0.7	x	x	x	x
Cc1cccc(OCCC(=O)Nc2ccc(C)c(S(=O)(=O)N3CCCCC3)c2)c1	16*	-0.42	5	-38	-65	2
Cc1ccc(C(=O)OCC(=O)Nc2cc(S(=O)(=O)N3CCOCC3)ccc2C)cc1	12*	-0.68	x	x	x	2
COc1ccc(CCNC(=O)/C(C#N)=C/c2cccc(OCc3ccccc3)c2)cc1OC	14*	0.7	2	-11	5	2
Cc1ccc(S(=O)(=O)N2CCC(=O)N(C(COCc3cccc(Cl)c3)Cc3ccccc3)CC2)cc1 (configuration not stated)	15*	-1.5	12	-38	-25	4
Cc1cc(C)c2cc(C(=O)Nc3ccccc3)[nH]c2c1	x	0.48	x	x	x	x
Clc1nssc1=Nc1ccccc1	-2	-0.86	x	x	-71	x
Cc1cc(C)n(-c2ccc(C(=O)N3CCC(CO)(Cc4ccccc4)CC3)cc2)n1	0	-0.39	x	x	x	x
O=C(O)c1ccc(Cl)c(S(=O)(=O)Nc2cccc(C(=O)Nc3cccc(C(F)(F)F)c3)c2)c1	12*	0.89	x	x	28	3
CSC1=N/C(=C\c2cccc(F)c2)C(=O)S1	5	-0.31	4	-42	3	x
CCC(=O)NC(=S)Nc1ccc(NC(=S)NC(=O)c2ccccc2)cc1	13*	-0.67	x	x	29	4
COc1ccc(/C=C/C(=O)c2ccc3c4c(cccc24)CC3)cc1OC	8	-0.13	-4	-21	16	x
CC1(C)C(C=C(Cl)Cl)C1C(=O)Nc1ccc([N+](=O)[O-])cc1 (configuration not stated)	11*	0	-4	54*	12	2
CC(C)C[C@H](NC(=O)c1[nH]cnc1C(=O)N[C@H](C)c1ccccc1)C(=O)OCc1ccccc1	12*	2	x	x	x	4
CCOc1ccccc1NC(=O)C(OC(=O)c1cc(C)oc1C)c1ccccc1 (configuration not stated)	14*	0.81	0	-28	-6	5
COc1cc(NS(=O)(=O)c2ccc(Nc3nc(-c4ccccc4)cs3)cc2)nc(OC)n1	11*	-0.47	3	-33	3	2
COc1ccnc(N2CCN(c3ccc(Cl)cc3)CC2)c1C#N	14*	0.3	-11	-14	-19	4
